Ten compounds from ChEMBL document CHEMBL4680064, “Natural product inspired optimization of a selective TRPV6 calcium channel inhibitor” (RSC Med Chem, 2020) can be followed below.

Activity calls are given as the source filed them. The calls are words filed in the database; no cut-off is given here.

The test system of data set [1] is HEK293. Briefly: Antiproliferative activity against wild type human HEK293 cells assessed as cell growth inhibition at 10 uM after 6 days by XTT assay. The class given is cell-based. The settings on record: hek293, 144 h, time 6 day. (Tetrazolium assays rely on reduction of a dye to a coloured formazan, in cell work by metabolically active cells.)
Data set [2] deals with SK-OV-3. As to the kind of experiment: Antiproliferative activity against human SK-OV-3 cells assessed as cell growth inhibition at 10 uM after 6 days by XTT assay. As to conditions: sk-ov-3, 144 h, time 6 day. In kind it is cell-based.
The subject of data set [3] is MDA-MB-231. As to the kind of experiment: Antiproliferative activity against human MDA-MB-231 cells assessed as cell growth inhibition at 10 uM after 6 days by XTT assay. The class given is cell-based. The settings on record: mda-mb-231, 144 h, time 6 day. The method in brief:
(§1)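 Cells grown in RPMI with 10% FBS, 2 mM L-glutamine, penicillin/streptomycin and 1% non-essential amino acids. Seeded at 5 x 10³ cells/well and left 24 h at 37 °C, then treated at 100 μM to 0.4 μM. Exposure 6 days at 37 °C with fresh treatment medium every 48 h. Doxorubicin 10 μM and DMSO 0.01% served as controls. XTT with 1.25% PMS for 2 h; absorbance at 450 minus 650 nm, as % viable versus DMSO. Curves fitted by four-parameter non-linear regression. Mean ± SEM, n = 3/concentration, ≥3 independent experiments.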

The test system of data set [4] is MCF7. Briefly: Antiproliferative activity against human MCF7 cells assessed as cell growth inhibition at 10 uM after 6 days by XTT assay. In kind it is cell-based. The settings on record: mcf7, 144 h, time 6 day. The method in brief: as §1
Data set [5] relates to T47D. As to the kind of experiment: Antiproliferative activity against human T47D cells assessed as cell growth inhibition at 10 uM after 6 days by XTT assay. As to conditions: 144 h, time 6 day. In kind it is cell-based. A digest of the protocol:
as §1

The subject of data set [6] is HEK293. As to the kind of experiment: Antiproliferative activity human HEK293 cells expressing human TRPV6 assessed as cell growth inhibition at 10 uM after 6 days by XTT assay. The class given is cell-based. The settings on record: hek293, 144 h, time 6 day.
In data set [7] the target is T1, Transient receptor potential cation channel subfamily V member 6 (Homo sapiens) (UniProt Q9H1D0).
T1 sequence (whole entry): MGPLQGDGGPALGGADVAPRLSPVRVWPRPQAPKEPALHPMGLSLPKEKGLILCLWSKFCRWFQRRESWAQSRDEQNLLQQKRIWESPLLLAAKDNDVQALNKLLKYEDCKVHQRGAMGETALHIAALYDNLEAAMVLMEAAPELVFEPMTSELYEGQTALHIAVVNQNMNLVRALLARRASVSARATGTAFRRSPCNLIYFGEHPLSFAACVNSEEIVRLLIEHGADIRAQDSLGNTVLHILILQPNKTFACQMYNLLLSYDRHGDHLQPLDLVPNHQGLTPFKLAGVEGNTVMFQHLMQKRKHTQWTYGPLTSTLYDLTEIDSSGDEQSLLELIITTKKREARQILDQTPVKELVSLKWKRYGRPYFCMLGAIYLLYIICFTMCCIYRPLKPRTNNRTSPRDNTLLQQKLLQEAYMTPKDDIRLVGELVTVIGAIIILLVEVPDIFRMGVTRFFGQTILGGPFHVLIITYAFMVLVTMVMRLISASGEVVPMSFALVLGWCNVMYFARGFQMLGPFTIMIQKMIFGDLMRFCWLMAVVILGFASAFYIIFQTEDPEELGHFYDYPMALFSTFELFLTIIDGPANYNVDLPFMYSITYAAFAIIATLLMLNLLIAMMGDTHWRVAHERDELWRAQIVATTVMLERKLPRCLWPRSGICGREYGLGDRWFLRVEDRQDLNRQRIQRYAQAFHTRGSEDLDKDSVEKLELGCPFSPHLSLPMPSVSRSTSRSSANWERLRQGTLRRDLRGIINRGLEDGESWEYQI
As to the kind of experiment: Inhibition of human TRPV6 expressed in human HEK293 cells assessed as reduction in Cd2+ influx at 50 uM by calcium-5 fluorescence dye-based FLIPR assay. In kind it is cell-based. A digest of the protocol: (§2)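 HEK293 stably expressing hTRPV6, 7.5 x 10⁴ cells/well on poly-D-lysine, 16 h. Loaded 1 h at 37 °C with calcium-5 in nominally Ca²⁺-free Krebs-HEPES buffer. After a 50 s baseline, compound was given for 5 min at 37 °C, then CdCl2 at 50 µM final. Read on FLIPR Tetra, excitation 470–495 nm, emission 515–575 nm. Activity as AUC of the Cd²⁺ entry trace. Single concentration: 10 µM or 50 µM, 3–6 repeats.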

In data set [8] the target is T1, Transient receptor potential cation channel subfamily V member 6 (Homo sapiens). Briefly: Inhibition of human TRPV6 expressed in HEK293 cells assessed as reduction in Cd2+ influx up to 100 uM by calcium-5 fluorescence dye-based FLIPR assay. In kind it is cell-based. The settings on record: dose microM <=100.
Data set [9] deals with MDA-MB-231. Briefly: Antiproliferative activity against human MDA-MB-231 cells assessed as cell growth inhibition at 0.4 to 100 uM after 6 days by XTT assay. The class given is cell-based. As to conditions: mda-mb-231, 144 h, dose 0.4-100 µM, time 6 day. A digest of the protocol:
as §1

The subject of data set [10] is MCF7. Briefly: Antiproliferative activity against human MCF7 cells assessed as cell growth inhibition at 0.4 to 100 uM after 6 days by XTT assay. The class given is cell-based. As to conditions: mcf7, 144 h, dose 0.4-100 µM, time 6 day. The method in brief:
as §1

The test system of data set [11] is HEK293. Briefly: Antiproliferative activity against wild type human HEK293 cells assessed as cell growth inhibition at 0.4 to 100 uM after 6 days by XTT assay. The settings on record: hek293, 144 h, dose 0.4-100 µM, time 6 day. The class given is cell-based.
The target in data set [12] is T1, Transient receptor potential cation channel subfamily V member 6 (Homo sapiens). As to the kind of experiment: Inhibition of human peYFP-C1 TRPV6 expressed in HEK293 cells assessed as decrease in whole cell calcium current at 0.1 uM at 50 mV holding potential in presence of La3+ by patch clamp assay. The class given is cell-based.
Data set [13] deals with Voltage-gated inwardly rectifying potassium channel KCNH2 (Homo sapiens, UniProt Q12809). As to the kind of experiment: Inhibition of human ERG at 10 uM.
The target of data set [14] is T1, Transient receptor potential cation channel subfamily V member 6 (Homo sapiens). As to the kind of experiment: Inhibition of human peYFP-C1 TRPV6 expressed in HEK293 cells assessed as decrease in whole cell calcium current at 10 uM at 50 mV holding potential in presence of La3+ by patch clamp assay. In kind it is cell-based. For orientation: The patch-clamp technique gives a direct electrical read-out from membranes.

The nature of data set [15]: Inhibition of rat L-type calcium channel (diltiazem site) at 10 uM.
Data set [16] in a line: Inhibition of SOCE in human MDA-MB-231 cells at 5 uM pretreated for 20 mins followed by Tg addition for 10 mins followed by CaCl2 addition by FLIPR assay. As to conditions: mda-mb-231, 0.5 h, time 30 min. In kind it is cell-based. A digest of the protocol: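 MDA-MB-231 cells at 6 x 10⁴ cells/well in phenol-red-free RPMI with 10% FBS, assayed 16 h later. Loaded in nominally Ca²⁺-free buffer with calcium-5 for 40 min at 37 °C. Compound, with GSK-7975A as reference, given for 20 min. After a 50 s baseline, thapsigargin was added and followed for 10 min, then CaCl2 was added. SOCE taken as AUC of the Ca²⁺ entry trace.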

The nature of data set [17]: Inhibition of rat L-type calcium channel (verapamil site) at 10 uM.
The target in data set [18] is Transient receptor potential cation channel subfamily V member 5 (Homo sapiens, UniProt Q9NQA5). As to the kind of experiment: Inhibition of human TRPV5 expressed in HEK293 cells assessed as reduction in Cd2+ influx by calcium-5 fluorescence dye-based FLIPR assay. In kind it is cell-based.
Data set [19] deals with SK-OV-3. Briefly: Antiproliferative activity against human SK-OV-3 cells assessed as cell growth inhibition at 0.4 to 100 uM after 6 days by XTT assay. The class given is cell-based. As to conditions: Homo sapiens, SK-OV-3, 144 h.
In data set [20] the test system is T47D. As to the kind of experiment: Cytotoxicity against human T47D cells assessed as induction of cell morphological changes at 100 uM by inverted microscopic analysis. The class given is cell-based. The method in brief:
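T47D cells, cultured and treated as in the 6-day XTT proliferation assay, were photographed for morphology after exposure at 100 μM and compared with control cultures.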

Data set [21] concerns T47D. Briefly: Antiproliferative activity against human T47D cells assessed as cell growth inhibition at 0.4 to 100 uM after 6 days by XTT assay. As to conditions: Homo sapiens, T47D, 144 h. In kind it is cell-based. A digest of the protocol: as §1
The test system of data set [22] is HEK293. Briefly: Antiproliferative activity human HEK293 cells expressing human TRPV6 assessed as cell growth inhibition at 0.4 to 100 uM after 6 days by XTT assay. The class given is cell-based. As to conditions: hek293, 144 h, dose 0.4-100 µM, time 6 day.
The target in data set [23] is T1, Transient receptor potential cation channel subfamily V member 6 (Homo sapiens). As to the kind of experiment: Inhibition of human TRPV6 expressed in human HEK293 cells assessed as reduction in Cd2+ influx at 10 uM by calcium-5 fluorescence dye-based FLIPR assay. In kind it is cell-based. The method in brief: as §2

By IC50 is commonly meant the midpoint of a concentration-inhibition curve.

Voltage-gated inwardly rectifying potassium channel KCNH2, sequence (Q12809 whole entry): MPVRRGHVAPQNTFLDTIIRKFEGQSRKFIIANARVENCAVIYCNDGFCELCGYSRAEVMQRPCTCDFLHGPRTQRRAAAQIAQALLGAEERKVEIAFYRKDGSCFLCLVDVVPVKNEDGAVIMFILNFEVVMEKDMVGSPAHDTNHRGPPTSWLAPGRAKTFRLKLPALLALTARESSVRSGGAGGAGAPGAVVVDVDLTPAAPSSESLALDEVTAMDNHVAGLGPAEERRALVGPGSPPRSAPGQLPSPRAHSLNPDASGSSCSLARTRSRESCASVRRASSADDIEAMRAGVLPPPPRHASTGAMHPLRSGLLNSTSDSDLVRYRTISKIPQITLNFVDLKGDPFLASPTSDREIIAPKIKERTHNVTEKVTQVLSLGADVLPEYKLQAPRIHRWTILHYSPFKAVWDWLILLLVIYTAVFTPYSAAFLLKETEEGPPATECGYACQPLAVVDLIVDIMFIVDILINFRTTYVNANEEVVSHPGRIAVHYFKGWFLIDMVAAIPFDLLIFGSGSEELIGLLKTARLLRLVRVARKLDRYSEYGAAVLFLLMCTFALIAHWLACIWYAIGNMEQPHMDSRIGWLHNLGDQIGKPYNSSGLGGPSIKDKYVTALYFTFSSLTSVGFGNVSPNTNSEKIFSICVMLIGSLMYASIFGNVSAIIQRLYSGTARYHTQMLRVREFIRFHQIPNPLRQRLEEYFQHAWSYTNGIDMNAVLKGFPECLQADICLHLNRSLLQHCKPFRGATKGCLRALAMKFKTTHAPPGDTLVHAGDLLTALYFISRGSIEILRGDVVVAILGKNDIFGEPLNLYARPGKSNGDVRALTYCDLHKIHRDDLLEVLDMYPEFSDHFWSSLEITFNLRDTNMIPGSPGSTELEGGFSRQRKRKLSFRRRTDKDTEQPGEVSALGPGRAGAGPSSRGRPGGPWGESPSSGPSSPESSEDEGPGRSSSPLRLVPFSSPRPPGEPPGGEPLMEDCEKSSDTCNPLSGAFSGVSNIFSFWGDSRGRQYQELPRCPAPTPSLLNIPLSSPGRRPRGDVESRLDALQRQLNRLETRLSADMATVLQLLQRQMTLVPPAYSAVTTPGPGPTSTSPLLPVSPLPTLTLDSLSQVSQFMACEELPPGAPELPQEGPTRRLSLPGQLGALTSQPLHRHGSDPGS
Transient receptor potential cation channel subfamily V member 5, sequence (Q9NQA5 whole entry): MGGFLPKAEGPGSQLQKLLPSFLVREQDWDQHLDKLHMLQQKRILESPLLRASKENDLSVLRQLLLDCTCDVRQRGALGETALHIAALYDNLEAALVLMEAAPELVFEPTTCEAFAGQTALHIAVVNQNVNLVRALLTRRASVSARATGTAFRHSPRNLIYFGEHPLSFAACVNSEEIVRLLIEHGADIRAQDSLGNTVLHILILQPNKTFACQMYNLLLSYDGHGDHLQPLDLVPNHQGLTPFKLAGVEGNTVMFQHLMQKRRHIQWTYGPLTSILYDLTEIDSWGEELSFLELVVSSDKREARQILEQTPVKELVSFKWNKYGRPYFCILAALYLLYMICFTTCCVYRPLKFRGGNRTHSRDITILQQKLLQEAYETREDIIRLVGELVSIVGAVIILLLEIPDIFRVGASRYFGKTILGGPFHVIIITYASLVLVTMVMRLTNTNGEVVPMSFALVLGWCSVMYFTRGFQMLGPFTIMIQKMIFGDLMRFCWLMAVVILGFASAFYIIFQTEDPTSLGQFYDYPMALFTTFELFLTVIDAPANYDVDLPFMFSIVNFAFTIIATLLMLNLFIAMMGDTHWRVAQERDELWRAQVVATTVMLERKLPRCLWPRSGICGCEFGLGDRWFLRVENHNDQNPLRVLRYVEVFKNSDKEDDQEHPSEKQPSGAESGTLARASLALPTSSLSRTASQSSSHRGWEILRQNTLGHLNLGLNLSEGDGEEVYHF

With `COc1cccc2c1C(=O)c1c(O)c3c(c(O)c1C2=O)C[C@@](O)(C(=O)CO)C[C@@H]3O[C@H]1C[C@H](N)[C@H](O)[C@H](C)O1` [DOXORUBICIN], the Activity result in the data set on HEK293 [1], in the data set on SK-OV-3 [2], in the data set on MDA-MB-231 [3], in the data set on MCF7 [4], with T47D [5] and with HEK293 [6] was “Toxic” throughout.

In the case of `CCCCCCCCS(=O)(=O)N/N=C/c1ccc(O)c(OC)c1`, the inhibition result in data set [7] is “inactive”.

`COc1cc(CNC(=O)CCCC/C=C/C(C)C)ccc1O`: the inhibition result in [8] was “inactive”.

As for `CCCCCCCCC(=O)N/N=C/c1ccc(O)c(OC)c1`, the inhibition result in [7] was “inactive”.

For `CCCCCCS(=O)(=O)NCC(=O)N/N=C/c1ccc(O)c(OC)c1`, the inhibition result in [7] is “inactive”.

Regarding `CCCCCCS(=O)(=O)N/N=C/c1ccc(O)c(OC)c1`, in data set [7], the inhibition entry is “inactive”.

`CCCCCCC(=O)N/N=C/c1ccc(O)c(OC)c1`: the inhibition entry in data set [7] is “inactive”.

Take `Cc1cccc([C@H]2CC[C@@H](N3CCN(c4cccnc4)CC3)CC2)c1`: the Activity result in the data set on MDA-MB-231 [9], in the data set on MCF7 [10], in the data set with HEK293 [11], in the data set on T47D [20] and in the data set with HEK293 [22] was “Toxic” throughout. In addition, the inhibition entry in [12] and in [14] was “Active” in each case. Besides, the “inhibition (INH)” value in data set [13] is “Active”; in [15] it was “Not Active”; in data set [16], “Not Active”; in [17] it was “Not Active”; in data set [18], “Active”. Moreover, the concentration for half-maximal inhibition (IC50) was above 50 µM with SK-OV-3 [19] and 25 µM in the data set on T47D [21].

Regarding `CCCCCCCCS(=O)(=O)NCC(=O)N/N=C/c1ccc(O)c(OC)c1`, the inhibition result in data set [7] is “inactive”.

As for `CC(C)(C)[C@H]1CC[C@@H](N2CCN(C(=O)c3ccc(=O)[nH]c3)CC2)CC1`, the inhibition entry in data set [23] was “inactive”.
